According to ChEMBL document CHEMBL1154067, “Antiviral and cytotoxic activities of aminoarylazo compounds and aryltriazene derivatives” (Bioorg Med Chem, 2009):
The source made the active and inactive calls.

Tested on: MT4
Assay: Cytotoxicity against human MT4 cells after 96 hrs by MTT assay
Format: cell-based
Settings: mt4, 96 h
Method in brief: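 Exponentially growing mock-infected MT-4 seeded at 1 × 10^5 cells/mL in RPMI-1640 with 10% FCS, penicillin and streptomycin. Incubated with or without serial compound dilutions at 37 °C, 5% CO2. Viability by MTT after 96 h. CC50 = concentration reducing viability 50%.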

Structure (SMILES) | CC50 [µM]
c1ccc(/N=N/c2ccc(NC[C@@H]3CCCN4CCCC[C@H]34)c3c2CCCC3)cc1 | 100
FC(F)(F)c1cccc(/N=N/c2ccc(NC[C@@H]3CCCN4CCCC[C@H]34)c3c2CCCC3)c1 | 15
Fc1ccc(F)c(/N=N/Nc2ccccc2)c1 | 100
Cc1c(/N=N/c2ccccc2)ccc(NC[C@@H]2CCCN3CCCC[C@H]23)c1C | 31
CN(C)CCCNc1ccc(/N=N/c2ccccc2)cc1 | 17

Tested on: not listed separately
Assay: Cytotoxicity against MDBK cells after 48 to 96 hrs by MTT assay
Format: cell-based, Bos taurus
Settings: cattle, mdbk
Method in brief: (§1)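 Mock-infected cells in maintenance medium, MDBK at 6 × 10^5 and BHK at 1 × 10^6 cells/mL initial density, with or without serial compound dilutions. Run in parallel with antiviral assays. Viability by MTT after 48–96 h at 37 °C, 5% CO2. CC50 = concentration reducing viability 50%.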

Structure (SMILES) | CC50 [µM]
c1ccc(/N=N/c2ccc(NC[C@@H]3CCCN4CCCC[C@H]34)c3c2CCCC3)cc1 | > 100
FC(F)(F)c1cccc(/N=N/c2ccc(NC[C@@H]3CCCN4CCCC[C@H]34)c3c2CCCC3)c1 | 30
Fc1ccc(F)c(/N=N/Nc2ccccc2)c1 | > 100
Cc1c(/N=N/c2ccccc2)ccc(NC[C@@H]2CCCN3CCCC[C@H]23)c1C | 48
CN(C)CCCNc1ccc(/N=N/c2ccccc2)cc1 | 58

Tested on: Bovine viral diarrhea virus 1
Assay: Antiviral activity against Bovine viral diarrhea virus infected in MDBK cells assessed as inhibition of virus-induced cytopathicity after 3 to 4 days by MTT assay
Format: functional, organism-based
Settings: Bovine viral diarrhea virus isolates and strains

Structure (SMILES) | EC50 [µM]
c1ccc(/N=N/c2ccc(NC[C@@H]3CCCN4CCCC[C@H]34)c3c2CCCC3)cc1 | 30
FC(F)(F)c1cccc(/N=N/c2ccc(NC[C@@H]3CCCN4CCCC[C@H]34)c3c2CCCC3)c1 | 7
Fc1ccc(F)c(/N=N/Nc2ccccc2)c1 | > 100
Cc1c(/N=N/c2ccccc2)ccc(NC[C@@H]2CCCN3CCCC[C@H]23)c1C | 2.5
CN(C)CCCNc1ccc(/N=N/c2ccccc2)cc1 | 1.6

Tested on: Yellow fever virus
Assay: Antiviral activity against Yellow fever virus infected in BHK-21 cells assessed as inhibition of virus-induced cytopathicity after 3 to 4 days by MTT assay
Format: functional, organism-based
Settings: not given

Structure (SMILES) | EC50 [µM]
c1ccc(/N=N/c2ccc(NC[C@@H]3CCCN4CCCC[C@H]34)c3c2CCCC3)cc1 | ≥ 100
FC(F)(F)c1cccc(/N=N/c2ccc(NC[C@@H]3CCCN4CCCC[C@H]34)c3c2CCCC3)c1 | > 14
Fc1ccc(F)c(/N=N/Nc2ccccc2)c1 | > 100
Cc1c(/N=N/c2ccccc2)ccc(NC[C@@H]2CCCN3CCCC[C@H]23)c1C | 9
CN(C)CCCNc1ccc(/N=N/c2ccccc2)cc1 | ≥ 31

Tested on: Mammalian orthoreovirus 1
Assay: Antiviral activity against Reovirus-1 infected in BHK-21 cells assessed as inhibition of virus-induced cytopathicity after 3 to 4 days by MTT assay
Format: functional, organism-based
Settings: Mammalian orthoreovirus 1, BHK-21
Method in brief: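 BHK-21 cells seeded at 5 × 10^4 cells/well, grown overnight to confluent monolayers at 37 °C in 5% CO2, then infected at m.o.i. 0.01 in serum-free medium. One hour later, MEM Earle's with 1% final inactivated FCS added, with or without serial compound dilutions. Viability read by MTT after 3–4 days at 37 °C. EC50 is the concentration giving 50% protection from cytopathogenicity.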

Structure (SMILES) | EC50 [µM]
c1ccc(/N=N/c2ccc(NC[C@@H]3CCCN4CCCC[C@H]34)c3c2CCCC3)cc1 | > 100
FC(F)(F)c1cccc(/N=N/c2ccc(NC[C@@H]3CCCN4CCCC[C@H]34)c3c2CCCC3)c1 | > 14
Fc1ccc(F)c(/N=N/Nc2ccccc2)c1 | > 100
Cc1c(/N=N/c2ccccc2)ccc(NC[C@@H]2CCCN3CCCC[C@H]23)c1C | > 47
CN(C)CCCNc1ccc(/N=N/c2ccccc2)cc1 | > 31

Tested on: Vero
Assay: Cytotoxicity against african green monkey Vero 76 cells by crystal violet staining
Format: cell-based
Settings: chlorocebus sabaeus, vero
Method in brief: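 Mock-infected Vero 76 seeded at 4 × 10^5 cells/mL, run in parallel with plaque assays, with or without serial compound dilutions. Cell number of monolayers determined by crystal violet staining. CC50 = concentration reducing viable cell number 50%.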

Structure (SMILES) | CC50 [µM]
c1ccc(/N=N/c2ccc(NC[C@@H]3CCCN4CCCC[C@H]34)c3c2CCCC3)cc1 | 80
FC(F)(F)c1cccc(/N=N/c2ccc(NC[C@@H]3CCCN4CCCC[C@H]34)c3c2CCCC3)c1 | 50
Fc1ccc(F)c(/N=N/Nc2ccccc2)c1 | 80
Cc1c(/N=N/c2ccccc2)ccc(NC[C@@H]2CCCN3CCCC[C@H]23)c1C | 60
CN(C)CCCNc1ccc(/N=N/c2ccccc2)cc1 | 30

Tested on: Coxsackievirus B2
Assay: Antiviral activity against Coxsackie virus type B2 virus infected in african green monkey Vero-76 cells after 3 days by plaque reduction assay
Format: functional, organism-based
Settings: Enterovirus B, Vero 76, 72 h
Method in brief: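 Vero 76 cells seeded at 2 × 10^5 cells/well, grown overnight to confluence at 37 °C in 5% CO2, then infected at 50–100 PFU/well. Unadsorbed virus removed. Overlay of DMEM with 1% inactivated FCS and 0.75% methylcellulose, with or without serial compound dilutions. After 3 days at 37 °C, fixed and stained with crystal violet in PBS/50% ethanol; plaques counted. EC50 is the concentration reducing plaque number by 50%.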

Structure (SMILES) | EC50 [µM]
c1ccc(/N=N/c2ccc(NC[C@@H]3CCCN4CCCC[C@H]34)c3c2CCCC3)cc1 | > 80
FC(F)(F)c1cccc(/N=N/c2ccc(NC[C@@H]3CCCN4CCCC[C@H]34)c3c2CCCC3)c1 | > 50
Fc1ccc(F)c(/N=N/Nc2ccccc2)c1 | 12
Cc1c(/N=N/c2ccccc2)ccc(NC[C@@H]2CCCN3CCCC[C@H]23)c1C | > 60
CN(C)CCCNc1ccc(/N=N/c2ccccc2)cc1 | > 30

Tested on: Respiratory syncytial virus
Assay: Antiviral activity against Respiratory syncytial virus A2 infected in Vero-76 cells after 5 days by plaque reduction assay
Format: functional, organism-based
Settings: human respiratory syncytial virus, A2, Vero 76, 120 h

Structure (SMILES) | EC50 [µM]
c1ccc(/N=N/c2ccc(NC[C@@H]3CCCN4CCCC[C@H]34)c3c2CCCC3)cc1 | > 80
FC(F)(F)c1cccc(/N=N/c2ccc(NC[C@@H]3CCCN4CCCC[C@H]34)c3c2CCCC3)c1 | > 50
Fc1ccc(F)c(/N=N/Nc2ccccc2)c1 | 10
Cc1c(/N=N/c2ccccc2)ccc(NC[C@@H]2CCCN3CCCC[C@H]23)c1C | > 60
CN(C)CCCNc1ccc(/N=N/c2ccccc2)cc1 | 25

Tested on: Human alphaherpesvirus 1
Assay: Antiviral activity against HSV1 infected in Vero-76 cells after 3 days by plaque reduction assay
Format: functional, organism-based
Settings: Human alphaherpesvirus 1, Vero 76, 72 h

Structure (SMILES) | EC50 [µM]
c1ccc(/N=N/c2ccc(NC[C@@H]3CCCN4CCCC[C@H]34)c3c2CCCC3)cc1 | > 80
FC(F)(F)c1cccc(/N=N/c2ccc(NC[C@@H]3CCCN4CCCC[C@H]34)c3c2CCCC3)c1 | > 50
Fc1ccc(F)c(/N=N/Nc2ccccc2)c1 | 55
Cc1c(/N=N/c2ccccc2)ccc(NC[C@@H]2CCCN3CCCC[C@H]23)c1C | > 60
CN(C)CCCNc1ccc(/N=N/c2ccccc2)cc1 | > 30

Tested on: not listed separately
Assay: Cytotoxicity against hamster BHK21 cells assessed as reduction in cell viability after 48 to 96 hrs by MTT assay
Format: cell-based, Mesocricetus auratus, BHK-21
Settings: bhk-21
Method in brief: as §1

Structure (SMILES) | CC50 [µM]
c1ccc(/N=N/c2ccc(NC[C@@H]3CCCN4CCCC[C@H]34)c3c2CCCC3)cc1 | > 100
FC(F)(F)c1cccc(/N=N/c2ccc(NC[C@@H]3CCCN4CCCC[C@H]34)c3c2CCCC3)c1 | 14
Fc1ccc(F)c(/N=N/Nc2ccccc2)c1 | > 100
Cc1c(/N=N/c2ccccc2)ccc(NC[C@@H]2CCCN3CCCC[C@H]23)c1C | 47
CN(C)CCCNc1ccc(/N=N/c2ccccc2)cc1 | 31

Tested on: Poliovirus 1
Assay: Antiviral activity against Human poliovirus 1 strain Sabin after 2 days by plaque reduction assay
Format: functional
Settings: not given

Structure (SMILES) | Activity
c1ccc(/N=N/c2ccc(NC[C@@H]3CCCN4CCCC[C@H]34)c3c2CCCC3)cc1 | inactive
FC(F)(F)c1cccc(/N=N/c2ccc(NC[C@@H]3CCCN4CCCC[C@H]34)c3c2CCCC3)c1 | inactive
Cc1c(/N=N/c2ccccc2)ccc(NC[C@@H]2CCCN3CCCC[C@H]23)c1C | inactive
CN(C)CCCNc1ccc(/N=N/c2ccccc2)cc1 | inactive

Same assay, conditions: Enterovirus C, 48 h

Structure (SMILES) | EC50 [µM]
Fc1ccc(F)c(/N=N/Nc2ccccc2)c1 | > 80

Tested on: Human immunodeficiency virus 1
Assay: Antiviral activity against HIV1 infected in human MT4 cells assessed as inhibition of virus-induced cytopathicity after 4 days by MTT assay
Format: functional, organism-based
Settings: not given

Structure (SMILES) | inhibition
c1ccc(/N=N/c2ccc(NC[C@@H]3CCCN4CCCC[C@H]34)c3c2CCCC3)cc1 | inactive
FC(F)(F)c1cccc(/N=N/c2ccc(NC[C@@H]3CCCN4CCCC[C@H]34)c3c2CCCC3)c1 | inactive
Fc1ccc(F)c(/N=N/Nc2ccccc2)c1 | inactive
Cc1c(/N=N/c2ccccc2)ccc(NC[C@@H]2CCCN3CCCC[C@H]23)c1C | inactive
CN(C)CCCNc1ccc(/N=N/c2ccccc2)cc1 | inactive

Tested on: Vesicular stomatitis virus
Assay: Antiviral activity against Vesicular stomatitis virus after 2 days by plaque reduction assay
Format: functional, organism-based
Settings: not given

Structure (SMILES) | Activity
c1ccc(/N=N/c2ccc(NC[C@@H]3CCCN4CCCC[C@H]34)c3c2CCCC3)cc1 | inactive
FC(F)(F)c1cccc(/N=N/c2ccc(NC[C@@H]3CCCN4CCCC[C@H]34)c3c2CCCC3)c1 | inactive
Fc1ccc(F)c(/N=N/Nc2ccccc2)c1 | inactive
Cc1c(/N=N/c2ccccc2)ccc(NC[C@@H]2CCCN3CCCC[C@H]23)c1C | inactive
CN(C)CCCNc1ccc(/N=N/c2ccccc2)cc1 | inactive

Tested on: Vaccinia virus
Assay: Antiviral activity against Vaccinia virus after 3 days by plaque reduction assay
Format: functional, organism-based
Settings: Orthopoxvirus vaccinia

Structure (SMILES) | Activity
c1ccc(/N=N/c2ccc(NC[C@@H]3CCCN4CCCC[C@H]34)c3c2CCCC3)cc1 | inactive
FC(F)(F)c1cccc(/N=N/c2ccc(NC[C@@H]3CCCN4CCCC[C@H]34)c3c2CCCC3)c1 | inactive
Fc1ccc(F)c(/N=N/Nc2ccccc2)c1 | inactive
Cc1c(/N=N/c2ccccc2)ccc(NC[C@@H]2CCCN3CCCC[C@H]23)c1C | inactive
CN(C)CCCNc1ccc(/N=N/c2ccccc2)cc1 | inactive
